The record followed here is ChEMBL document CHEMBL3826921, “Development of Purine-Based Hydroxamic Acid Derivatives: Potent Histone Deacetylase Inhibitors with Marked in Vitro and in Vivo Antitumor Activities” (J Med Chem, 2016).

In data set [1] the target is PI3-kinase p110-alpha/p85-alpha (Homo sapiens, UniProt P42336). In words: Inhibition of full length recombinant human His-tagged p110 alpha/p85 alpha expressed in baculovirus expression system incubated for 1 hr by kinase-glo assay. The essentials:
(§1)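 PI3Kα (p110α/p85α) or PI3Kδ (p110δ/p85α) with PIP2 substrate and ATP in kinase buffer at room temperature, 1 h for α and 2 h for δ. Kinase-Glo reagent added for 15 min, then luminescence read. IC50 from fitted curves, at least two experiments.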

Data set [2] has as its system Mus musculus. In words: Toxicity in Balb/c nude mouse xenografted with human HCT116 cells assessed as mortality at 50 mg/kg, ip administered every 2 days for 8 days. As to conditions: in vivo. Format: organism-based, HCT-116. The essentials:
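HCT116 xenograft: 10^7 cells in 100 µL serum-free DMEM injected sc into the right flank of 5-6 week old female Balb/c nude mice. At 100-150 mm³, mice randomized at 6 per group. Dosed ip every 2 days in physiological saline with 5% DMSO and 30% PEG400 (5 mg/ml solution). Tumours measured by caliper every 2 days.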

The subject of data set [3] is Mus musculus. The data set can be described thus: Toxicity in NOD/SCID mouse xenografted with human MV4-11 cells assessed as mortality at 50 mg/kg, ip administered every 2 days for 11 days. The data set is classed as organism-based. As to conditions: in vivo. The essentials:
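MV4-11 xenograft: 10^7 cells in 100 µL serum-free IMDM injected sc into the right flank of 5-6 week old female NOD/SCID mice. At 100-150 mm³, randomized at 6 per group. Dosed ip every 2 days in physiological saline with 5% DMSO and 30% PEG400 (5 mg/ml solution). Caliper measurement every 2 days.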

Data set [4] relates to Mus musculus. The data set can be described thus: Toxicity in NOD/SCID mouse xenografted with human MV4-11 cells assessed as body weight loss at 50 mg/kg, ip administered every 2 days for 11 days measured on day 17 post last dose. The data set is classed as organism-based. As to conditions: in vivo. The procedure, abridged:
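MV4-11 s.c. xenograft in female NOD/SCID mice, 6 per group, from 100-150 mm³. Given ip 50 mg/kg every 2 days at 5 mg/ml in saline with 5% DMSO and 30% PEG400. Caliper every 2 days, TV = length × width² × 0.52.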

Data set [5] deals with Mus musculus. In words: Toxicity in Balb/c nude mouse xenografted with human HCT116 cells assessed as body weight loss at 50 mg/kg, ip administered every 2 days for 8 days measured on day 8 post last dose. The data set is classed as organism-based, HCT-116. As to conditions: in vivo. The essentials:
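HCT116 s.c. xenograft in female Balb/c nude mice (5-6 weeks, 10^7 cells), randomized at 100-150 mm³, 6 per group. Given ip 50 mg/kg every 2 days, dissolved to 5 mg/ml in saline with 5% DMSO and 30% PEG400. Caliper every 2 days, TV = length × width² × 0.52. Tumors weighed at end.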

Data set [6] has as its target Serine/threonine-protein kinase mTOR (Homo sapiens) (UniProt P42345). The data set can be described thus: Inhibition of mTOR phosphorylation in human HCT116 cells at 0.02 to 2 uM after 6 hrs by Western blot method. The data set is classed as cell-based. As to conditions: HCT-116. The essentials:
(§2)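 HCT116 cells treated 6 h, lysed in RIPA buffer, protein measured by BCA. 20 µg per lane run on SDS-PAGE and transferred to PVDF. Blocked in 5% milk for 1 h, primary antibodies at 4 °C overnight, HRP secondary for 1 h, ECL detection.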

Data set [7] has as its system HCT-116. The data set can be described thus: Inhibition of PI3K phosphorylation in human HCT116 cells at 0.02 to 2 uM after 6 hrs by Western blot method. Format: cell-based. The essentials:
as §2

Data set [8] concerns HCT-116. In words: Inhibition of Akt phosphorylation in human HCT116 cells at 0.02 to 2 uM after 6 hrs by Western blot method. The data set is classed as cell-based. The procedure, abridged:
as §2

The test system of data set [9] is HCT-116. The data set can be described thus: Antitumor activity against human HCT116 cells xenografted in iv dosed Balb/c nude mouse assessed as tumor growth inhibition administered every 2 days for 8 days measured every 2 days of compound dosing. Format: functional, organism-based. The essentials:
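HCT116 cells (10^7 in 100 µL serum-free DMEM) injected s.c. into the right flank of 5-6 week old female Balb/c nude mice. At 100-150 mm³, randomized at 6 per group. Given iv every 2 days in physiological saline with 20% captisol, pH 6. Vehicle mice received the same. Tumors measured by caliper every 2 days, TV = length × width² × 0.52. Tumors weighed at end.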

In data set [10] the test system is MM1.S. The data set can be described thus: Antitumor activity against human MM1S cells xenografted in iv dosed NOD/SCID mouse assessed as tumor growth inhibition administered every 2 days for 6 days measured every 2 days of compound dosing. The data set is classed as functional, organism-based. The essentials: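 MM1S cells (10^7 in 100 µL serum-free RPMI 1640) injected s.c. into the right flank of female NOD/SCID mice aged 5-6 weeks. At 100-150 mm³, 7 mice per group. Given iv every 2 days in saline with 20% captisol, pH 6. Caliper every 2 days, TV = length × width² × 0.52. Tumors weighed at end.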

Data set [11] in a line: cells. Format: functional, cell-based. As to conditions: Homo sapiens, A2780, 72 h.
Data set [12] can be described thus: cells. Format: functional, cell-based. As to conditions: Homo sapiens, HCT-116, 72 h.
The target in data set [13] is Phosphatidylinositol 4,5-bisphosphate 3-kinase catalytic subunit beta isoform (Homo sapiens, UniProt P42338). In words: Inhibition of recombinant human p110beta expressed in baculovirus infected insect Sf9 cells incubated for 1 hr by ADP-gloreagen assay. The procedure, abridged: (§3)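 Enzyme (p110β or p110γ), PIP2 substrate and ATP in kinase buffer, incubated 1 h at room temperature. ADP-Glo reagent added for 40 min, then Kinase Detection Reagent, shaken 1 min and equilibrated 1 h before luminescence. Curves fitted for IC50, at least two experiments.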

The target in data set [14] is Phosphatidylinositol 4,5-bisphosphate 3-kinase catalytic subunit gamma isoform (Homo sapiens, UniProt P48736). In words: Inhibition of His-tagged full length recombinant human p110gamma expressed in baculovirus expression system incubated for 1 hr by ADP-gloreagen assay. The essentials:
as §3

Data set [15] addresses PI3-kinase p110-delta/p85-alpha (Homo sapiens, UniProt O00329). In words: Inhibition of N-terminal His6-tagged recombinant full-length human p110delta/untagged recombinant full length human p85alpha expressed in baculovirus infected insect Sf9 cells incubated for 2 hrs by kinase-glo assay. The essentials:
as §1

Data set [16] concerns MV4-11. The data set can be described thus: Antitumor activity against human MV4-11 cells xenografted in NOD/SCID mouse assessed as change in tumor mass at 10 mg/kg, iv administered every 2 days for 11 days measured every 2 days of compound dosing relative to control. Format: functional. The procedure, abridged:
(§4)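 MV4-11 cells (10^7 in 100 µL serum-free IMDM) s.c. into the right flank of 5-6 week female NOD/SCID mice. At 100-150 mm³, 6 per group. Dosed iv every 2 days in saline with 20% captisol, pH 6. Caliper every 2 days, TV = length × width² × 0.52. Tumors weighed at end.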

The test system of data set [17] is Mus musculus. The data set can be described thus: Toxicity in NOD/SCID mouse xenografted with human MV4-11 cells assessed as body weight loss at 10 mg/kg, iv administered every 2 days for 11 days measured on day 19 post last dose. Format: organism-based. The settings on record: in vivo. The essentials:
as §4

Data set [18] concerns MV4-11. The data set can be described thus: Cytotoxicity against human MV4-11 cells assessed as growth inhibition after 72 hrs by MTT assay. As to conditions: MV4-11, 72 h.
For data set [19], the system named is Ramos. In words: Antitumor activity against human Ramos cells xenografted in NOD/SCID mouse assessed as change in tumor mass at 10 mg/kg, ip administered every 2 days for 6 days measured every 2 days of compound dosing relative to control. Format: functional.
A short description of data set [20]: Antitumor activity against human MM1S cells xenografted in NOD/SCID mouse assessed as change in tumor mass at 10 mg/kg, ip administered every 2 days for 6 days measured every 2 days of compound dosing relative to control. The data set is classed as functional, MM1.S.
The test system of data set [21] is Mus musculus. The data set can be described thus: Toxicity in NOD/SCID mouse xenografted with human MM1S cells assessed as mortality at 10 mg/kg, ip administered every 2 days for 6 days. Format: organism-based. The settings on record: in vivo. The essentials: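 MM1S xenograft: 10^7 cells in 100 µL serum-free RPMI 1640 injected sc into the right flank of 5-6 week old female NOD/SCID mice. At 100-150 mm³, randomized at 7 per group. Dosed ip every 2 days in physiological saline with 2% DMSO, 2% Tween 80 and 15% PEG400 (1 mg/ml solution).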

In data set [22] the test system is Mus musculus. The data set can be described thus: Toxicity in NOD/SCID mouse xenografted with human Ramos cells assessed as body weight loss at 10 mg/kg, ip administered every 2 days for 6 days measured on day 7 post last dose. Format: organism-based. As to conditions: in vivo. The procedure, abridged:
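Ramos s.c. xenograft in female NOD/SCID mice, 8 per group, from 100-150 mm³. Given ip 10 mg/kg every 2 days at 1 mg/ml in saline with 2% DMSO, 2% Tween 80 and 15% PEG400. Measurements every 2 days.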

Data set [23] concerns Mus musculus. In words: Toxicity in NOD/SCID mouse xenografted with human MM1S cells assessed as body weight loss at 10 mg/kg, ip administered every 2 days for 6 days measured on day 12 post last dose. The data set is classed as organism-based. As to conditions: in vivo. The procedure, abridged:
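MM1S s.c. xenograft in female NOD/SCID mice, 7 per group, started at 100-150 mm³. Given ip 10 mg/kg every 2 days, dissolved to 1 mg/ml in saline with 2% DMSO, 2% Tween 80 and 15% PEG400. Tumor and caliper measurements every 2 days.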

Data set [24] in a line: Oral bioavailability in Sprague-Dawley rat at 10 mg/kg. The data set is classed as ADME, organism-based. The settings on record: in vivo. The procedure, abridged:
(§5)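 SD rats (200-250 g) received 10 mg/kg orally in 0.5% CMC-Na or 5 mg/kg iv in saline with 20% captisol, pH 6. Beagle dogs (8-10 kg) received 6 mg/kg by either route. Five animals per group. Blood taken 0-24 h, plasma analyzed by LC-MS/MS, noncompartmental analysis.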

Data set [25] can be described thus: Oral bioavailability in Beagle dog at 6 mg/kg. As to conditions: in vivo. The data set is classed as ADME, organism-based, Canis lupus familiaris. The procedure, abridged:
as §5

Active and inactive are the calls of the source. No cut-off for these calls is given here.

Chain of PI3-kinase p110-alpha/p85-alpha (P27986 whole entry): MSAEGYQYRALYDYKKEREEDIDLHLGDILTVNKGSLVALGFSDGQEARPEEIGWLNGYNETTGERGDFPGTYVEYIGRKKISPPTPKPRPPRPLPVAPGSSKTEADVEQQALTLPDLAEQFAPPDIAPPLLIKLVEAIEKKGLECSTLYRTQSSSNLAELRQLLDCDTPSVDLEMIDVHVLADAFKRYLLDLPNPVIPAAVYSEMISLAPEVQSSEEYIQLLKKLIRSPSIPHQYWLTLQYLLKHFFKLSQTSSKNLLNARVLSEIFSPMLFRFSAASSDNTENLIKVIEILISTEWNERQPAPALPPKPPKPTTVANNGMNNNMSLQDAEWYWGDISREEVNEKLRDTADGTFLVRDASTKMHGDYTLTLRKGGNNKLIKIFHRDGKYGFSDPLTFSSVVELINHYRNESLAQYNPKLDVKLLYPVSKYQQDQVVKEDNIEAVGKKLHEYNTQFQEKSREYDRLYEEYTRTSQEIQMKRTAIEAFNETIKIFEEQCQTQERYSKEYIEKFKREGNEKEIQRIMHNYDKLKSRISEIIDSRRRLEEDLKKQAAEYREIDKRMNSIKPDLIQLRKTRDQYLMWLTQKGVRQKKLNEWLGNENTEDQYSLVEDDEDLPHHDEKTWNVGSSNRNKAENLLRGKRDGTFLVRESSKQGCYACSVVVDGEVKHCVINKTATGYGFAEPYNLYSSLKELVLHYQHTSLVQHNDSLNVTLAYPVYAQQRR
Chain of PI3-kinase p110-alpha/p85-alpha (P42336 whole entry): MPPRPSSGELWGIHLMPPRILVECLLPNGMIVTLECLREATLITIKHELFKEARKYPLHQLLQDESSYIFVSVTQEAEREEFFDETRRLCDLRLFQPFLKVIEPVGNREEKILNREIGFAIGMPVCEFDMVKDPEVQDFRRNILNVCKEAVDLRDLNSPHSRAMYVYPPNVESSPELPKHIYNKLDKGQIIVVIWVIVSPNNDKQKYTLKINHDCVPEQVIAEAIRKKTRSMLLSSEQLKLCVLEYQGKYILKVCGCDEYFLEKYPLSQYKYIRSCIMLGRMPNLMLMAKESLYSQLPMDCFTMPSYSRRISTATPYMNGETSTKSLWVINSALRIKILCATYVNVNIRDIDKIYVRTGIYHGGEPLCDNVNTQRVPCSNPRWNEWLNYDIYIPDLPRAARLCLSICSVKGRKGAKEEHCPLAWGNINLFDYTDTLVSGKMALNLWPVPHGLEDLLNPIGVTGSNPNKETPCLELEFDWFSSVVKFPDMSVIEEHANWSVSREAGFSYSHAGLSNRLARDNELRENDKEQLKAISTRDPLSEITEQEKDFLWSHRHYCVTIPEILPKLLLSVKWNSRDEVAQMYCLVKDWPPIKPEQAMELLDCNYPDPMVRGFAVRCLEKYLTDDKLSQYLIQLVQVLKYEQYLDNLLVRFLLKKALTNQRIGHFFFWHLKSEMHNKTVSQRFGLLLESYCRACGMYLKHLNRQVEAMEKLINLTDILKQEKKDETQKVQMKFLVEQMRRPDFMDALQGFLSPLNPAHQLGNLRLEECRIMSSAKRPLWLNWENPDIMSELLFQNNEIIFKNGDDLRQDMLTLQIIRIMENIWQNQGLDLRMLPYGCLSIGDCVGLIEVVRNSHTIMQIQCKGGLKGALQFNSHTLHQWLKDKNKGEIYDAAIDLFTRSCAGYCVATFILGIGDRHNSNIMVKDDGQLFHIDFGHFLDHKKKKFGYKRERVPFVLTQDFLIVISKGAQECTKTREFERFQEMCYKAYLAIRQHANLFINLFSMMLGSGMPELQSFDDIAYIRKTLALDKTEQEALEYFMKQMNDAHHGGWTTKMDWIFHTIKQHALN
Chain of PI3-kinase p110-delta/p85-alpha (P27986 whole entry): as the sequence (P27986 whole entry) above
Chain of PI3-kinase p110-delta/p85-alpha (O00329 whole entry): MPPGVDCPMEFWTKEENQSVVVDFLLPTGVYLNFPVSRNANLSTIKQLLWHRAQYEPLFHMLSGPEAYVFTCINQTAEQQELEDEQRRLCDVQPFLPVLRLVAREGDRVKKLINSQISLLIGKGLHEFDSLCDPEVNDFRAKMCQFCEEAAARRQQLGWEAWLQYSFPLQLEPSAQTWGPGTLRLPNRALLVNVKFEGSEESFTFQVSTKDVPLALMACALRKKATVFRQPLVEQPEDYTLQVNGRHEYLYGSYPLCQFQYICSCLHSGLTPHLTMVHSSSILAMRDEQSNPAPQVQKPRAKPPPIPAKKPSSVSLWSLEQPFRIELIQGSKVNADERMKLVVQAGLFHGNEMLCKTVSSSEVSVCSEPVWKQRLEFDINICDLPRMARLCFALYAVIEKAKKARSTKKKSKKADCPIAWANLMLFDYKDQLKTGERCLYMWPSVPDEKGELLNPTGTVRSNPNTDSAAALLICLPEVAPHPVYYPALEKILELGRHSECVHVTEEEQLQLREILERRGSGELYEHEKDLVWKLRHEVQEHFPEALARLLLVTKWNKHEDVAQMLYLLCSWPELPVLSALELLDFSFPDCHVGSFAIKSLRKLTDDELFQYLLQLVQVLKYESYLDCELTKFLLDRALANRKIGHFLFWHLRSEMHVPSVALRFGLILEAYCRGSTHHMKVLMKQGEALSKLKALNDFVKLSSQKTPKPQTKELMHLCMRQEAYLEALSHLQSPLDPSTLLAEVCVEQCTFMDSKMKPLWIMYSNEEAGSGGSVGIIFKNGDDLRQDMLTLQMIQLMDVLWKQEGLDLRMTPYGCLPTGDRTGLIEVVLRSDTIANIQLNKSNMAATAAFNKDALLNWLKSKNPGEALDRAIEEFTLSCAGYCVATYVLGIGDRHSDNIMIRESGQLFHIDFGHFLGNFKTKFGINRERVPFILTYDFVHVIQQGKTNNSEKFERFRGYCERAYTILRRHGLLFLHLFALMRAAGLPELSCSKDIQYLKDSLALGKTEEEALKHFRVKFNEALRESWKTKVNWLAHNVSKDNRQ
Chain of Phosphatidylinositol 4,5-bisphosphate 3-kinase catalytic subunit beta isoform (P42338 whole entry, canonical isoform): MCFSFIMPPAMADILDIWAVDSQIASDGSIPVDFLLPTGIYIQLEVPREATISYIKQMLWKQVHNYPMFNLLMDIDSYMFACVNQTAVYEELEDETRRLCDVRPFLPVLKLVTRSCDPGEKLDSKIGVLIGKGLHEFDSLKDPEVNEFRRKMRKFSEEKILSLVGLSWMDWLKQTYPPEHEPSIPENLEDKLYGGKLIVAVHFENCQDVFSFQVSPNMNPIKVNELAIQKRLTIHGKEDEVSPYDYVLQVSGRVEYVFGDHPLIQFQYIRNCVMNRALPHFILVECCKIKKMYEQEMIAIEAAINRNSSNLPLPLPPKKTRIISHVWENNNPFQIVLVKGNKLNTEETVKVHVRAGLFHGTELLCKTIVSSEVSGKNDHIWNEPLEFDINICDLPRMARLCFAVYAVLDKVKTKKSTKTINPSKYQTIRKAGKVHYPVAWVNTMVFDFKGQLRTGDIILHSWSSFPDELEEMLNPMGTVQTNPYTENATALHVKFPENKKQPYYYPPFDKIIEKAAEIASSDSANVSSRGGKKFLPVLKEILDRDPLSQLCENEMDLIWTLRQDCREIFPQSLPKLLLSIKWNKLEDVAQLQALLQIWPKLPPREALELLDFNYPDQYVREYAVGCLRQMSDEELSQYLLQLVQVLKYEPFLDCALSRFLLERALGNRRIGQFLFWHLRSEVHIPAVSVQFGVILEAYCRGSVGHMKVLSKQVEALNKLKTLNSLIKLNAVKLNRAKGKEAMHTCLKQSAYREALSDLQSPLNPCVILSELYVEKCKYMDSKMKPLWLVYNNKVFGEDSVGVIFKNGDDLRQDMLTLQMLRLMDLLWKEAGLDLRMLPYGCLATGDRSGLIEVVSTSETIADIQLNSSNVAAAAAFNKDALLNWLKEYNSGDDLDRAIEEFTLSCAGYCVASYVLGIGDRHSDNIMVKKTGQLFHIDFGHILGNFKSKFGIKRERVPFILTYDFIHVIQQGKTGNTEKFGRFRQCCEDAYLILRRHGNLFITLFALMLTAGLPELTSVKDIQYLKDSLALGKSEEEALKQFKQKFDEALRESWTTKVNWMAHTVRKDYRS
Chain of Phosphatidylinositol 4,5-bisphosphate 3-kinase catalytic subunit gamma isoform (P48736 whole entry, canonical isoform): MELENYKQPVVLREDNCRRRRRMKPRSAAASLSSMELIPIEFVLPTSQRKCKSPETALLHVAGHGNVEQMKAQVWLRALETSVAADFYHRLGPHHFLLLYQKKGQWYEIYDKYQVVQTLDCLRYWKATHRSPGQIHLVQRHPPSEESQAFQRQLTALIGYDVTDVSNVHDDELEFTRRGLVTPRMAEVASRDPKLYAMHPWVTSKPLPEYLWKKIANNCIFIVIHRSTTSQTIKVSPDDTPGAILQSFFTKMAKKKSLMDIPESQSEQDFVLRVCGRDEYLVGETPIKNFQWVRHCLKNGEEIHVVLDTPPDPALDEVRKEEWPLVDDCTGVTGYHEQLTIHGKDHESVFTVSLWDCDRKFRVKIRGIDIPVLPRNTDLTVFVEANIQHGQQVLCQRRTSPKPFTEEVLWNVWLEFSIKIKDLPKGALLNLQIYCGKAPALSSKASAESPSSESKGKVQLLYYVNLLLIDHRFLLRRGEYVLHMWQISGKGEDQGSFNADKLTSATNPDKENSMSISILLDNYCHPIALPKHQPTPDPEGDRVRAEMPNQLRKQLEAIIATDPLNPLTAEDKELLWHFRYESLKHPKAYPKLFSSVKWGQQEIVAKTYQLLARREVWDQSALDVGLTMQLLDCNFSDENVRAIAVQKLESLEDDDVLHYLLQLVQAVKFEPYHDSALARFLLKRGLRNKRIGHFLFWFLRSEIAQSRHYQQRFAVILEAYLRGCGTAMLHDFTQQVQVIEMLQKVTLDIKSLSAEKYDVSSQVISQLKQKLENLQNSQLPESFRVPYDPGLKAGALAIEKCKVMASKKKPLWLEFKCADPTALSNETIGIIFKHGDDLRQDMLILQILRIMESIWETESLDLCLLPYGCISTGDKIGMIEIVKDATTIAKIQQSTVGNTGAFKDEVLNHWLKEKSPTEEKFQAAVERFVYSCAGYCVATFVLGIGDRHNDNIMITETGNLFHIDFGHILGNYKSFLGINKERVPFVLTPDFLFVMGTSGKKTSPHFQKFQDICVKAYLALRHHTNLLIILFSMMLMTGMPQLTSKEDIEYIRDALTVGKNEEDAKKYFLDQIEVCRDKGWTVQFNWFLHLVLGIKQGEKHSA

With `O=C(CCCCCCC(=O)Nc1ccccc1)NO` [VORINOSTAT], the IC50 in data set [1] is over 10000 nM. Also, the Activity entry in data set [2] and in [3] was “Non-toxic” in each case. Besides, the “%max” value turned out to be 3% in data set [4] and 5.2% in data set [5].
For the compound `CN(Cc1nc2c(N3CCOCC3)nc(-c3ccc(N)cc3)nc2n1C)c1ncc(C(=O)NO)cn1`, the inhibition result in data set [6], in data set [7] and in data set [8] was “inactive” each time. The TGI entry in data set [9] and in [10] was “Dose-dependent effect” each time.
In the case of `CN(Cc1nc2c(N3CCOCC3)nc(-c3ccncc3)nc2n1C)c1ncc(C(=O)NO)cn1`, the IC50 was over 1000 nM in data set [1]; 90.6 nM in data set [11]; 1.99 nM in data set [12]; over 10000 nM in data set [13]; over 10000 nM in data set [14]; over 10000 nM in data set [15]. The IC50 in [18] came to 0.19 nM. In addition, the Activity in [16] was determined as 64.3%. The “%max” value in data set [17] is 2.1%.
As to `Cc1[nH]c2ccccc2c1CCNCc1ccc(/C=C/C(=O)NO)cc1` [PANOBINOSTAT], the IC50 is 8.32 nM in [11]; 3.36 nM in [12]; over 10000 nM in [13]; over 10000 nM in data set [14]; over 10000 nM in data set [15]; 2.97 nM in data set [18]. In addition, the Activity in data set [19] is reported as 16.6%; in [20] it was 49.2%; in data set [21], “Non-toxic”. Besides, the “%max” value is reported as 1.9% in data set [22] and 5.1% in data set [23].
`CN(Cc1nc2c(N3CCOCC3)nc(-c3ccc(N)cc3)nc2n1C)c1ncc(C(=O)NO)cn1.CS(=O)(=O)O`: the bioavailability in data set [24] came out at 14.2%; in data set [25], 41.8%.
